Here are results for 15 compounds from ChEMBL document CHEMBL1136311, “Growth inhibition activity of thioacetal artemisinin derivatives against human umbilical vein endothelial cells” (Bioorg Med Chem Lett, 2003).

The assay has as its system HUVEC. Kind of assay: Inhibitory activity against human umbilical vein endothelial cells (HUVEC) was assayed using MTT colorimetric proliferation assay. Format: functional, cell-based. The procedure, abridged:
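HUVEC grown in EGM-2 medium with growth factor, seeded at 10,000 cells/well and left 4 h to adhere. Test compounds diluted in the medium were added. Incubation in a 5% CO₂ humidified atmosphere, then viability read by MTT colorimetric proliferation assay. Growth inhibition reported as IC50.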
On the technique in general: Tetrazolium assays rely on reduction of a dye to a coloured formazan, in cell work by metabolically active cells.
The IC50 is the midpoint of a concentration-inhibition curve. Read a high IC50 as weaker potency. For `CC(=O)S[C@H]1O[C@@H]2O[C@]3(C)CC[C@H]4[C@H](C)CC[C@@H]([C@H]1C)[C@@]24OO3`, the midpoint of inhibition, the IC50, lay at 4.56 µM. In other words, the single-digit micromolar range.

Compound `C[C@H]1[C@H](S)O[C@@H]2OC3(C)CC[C@H]4[C@H](C)CC[C@@H]1[C@@]24OO3` (single isomer, unassigned) registered a half-maximal inhibitory concentration (IC50) of 1.29 µM. Under `C[C@H]1[C@@H]2CC[C@@H](C)[C@@H]3CCC4(C)OO[C@@]23[C@H](O[C@@H]1S(=O)(=O)c1ccccc1)O4` (single isomer, unassigned) stands 1.74 µM; under `C[C@@H]1[C@@H]2CC[C@@H](C)[C@@H]3CCC4(C)O[C@@H](O[C@@H]1S(=O)(=O)c1ccccc1)[C@]23O4` (single isomer, unassigned), > 50 µM; under `C[C@H]1[C@@H](Sc2ccccc2)O[C@@H]2OC3(C)CC[C@H]4[C@H](C)CC[C@@H]1[C@@]24O3` (single isomer, unassigned), > 50 µM. Under `C[C@H]1[C@H](Oc2ccccc2)O[C@@H]2OC3(C)CC[C@H]4[C@H](C)CC[C@@H]1[C@@]24OO3` (single isomer, unassigned) stands 31 µM; under `C[C@H]1[C@@H](Oc2ccccc2)O[C@@H]2OC3(C)CC[C@H]4[C@H](C)CC[C@@H]1[C@@]24OO3` (single isomer, unassigned), 33.8 µM. On to `C[C@H]1[C@H](S(=O)(=O)c2ccccc2)O[C@@H]2OC3(C)CC[C@H]4[C@H](C)CC[C@@H]1[C@@]24OO3` (single isomer, unassigned), for which the IC50 amounted to 12.8 µM. Under `C[C@H]1[C@H](Sc2ccccc2)O[C@@H]2OC3(C)CC[C@H]4[C@H](C)CC[C@@H]1[C@@]24OO3` (single isomer, unassigned) stands 0.93 µM. Under `C[C@@H]1[C@@H]2CC[C@@H](C)[C@@H]3CCC4(C)OO[C@@]23[C@H](O[C@@H]1S(=O)(=O)c1ccccc1)O4` (single isomer, unassigned) stands 18.2 µM; under `C[C@H]1[C@@H](Sc2ccccc2)O[C@@H]2OC3(C)CC[C@H]4[C@H](C)CC[C@@H]1[C@@]24OO3` (single isomer, unassigned), 5.24 µM. Under `C[C@@H]1CC[C@H]2[C@@H](C)C(=O)O[C@@H]3O[C@@]4(C)CC[C@@H]1[C@]32OO4` [ARTEMISININ] stands > 50 µM; under `CCO[C@H]1O[C@@H]2O[C@@]3(C)CC[C@H]4[C@H](C)CC[C@@H]([C@H]1C)[C@@]24OO3` [ARTEMOTIL], > 50 µM; under `C[C@H]1[C@@H](O)O[C@@H]2O[C@@]3(C)CC[C@H]4[C@H](C)CC[C@@H]1[C@@]24OO3` [ARTENIMOL], 8.91 µM. Regarding `C[C@@H]1CC[C@H]2[C@@H](C)C(=O)O[C@@H]3O[C@@]4(C)CC[C@@H]1[C@]32O4` [DEOXYARTEMISININ], the IC50 is > 50 µM.
